# Results as given in ChEMBL document CHEMBL1649388, “Imidazo[2,1-b]thiazole carbohydrate derivatives: Synthesis and antiviral activity against Junin virus, agent of Argentine hemorrhagic fever” (Eur J Med Chem, 2011).
# Assays:
# Junin virus [1] = assay: Antiviral activity against Junin virus IV4454 infected in african green monkey Vero cells assessed as reduction in virus yield after 48 hrs by plaque assay; type: functional, organism-based; conditions: Mammarenavirus juninense
# [2] = Selectivity index, ratio of CC50 for african green monkey Vero cells to EC50 for Junin virus IV4454 infected in african green monkey Vero cells; type: toxicity, cell-based; conditions: read-out: Selectivity Index
# [3] = (§1) Cytotoxicity against african green monkey Vero cells after 48 hrs by MTT assay; type: cell-based, Chlorocebus sabaeus; conditions: chlorocebus sabaeus, Vero cells
# Summary of the method: (§2)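 Confluent Vero cultures were exposed to a range of compound concentrations, three wells per concentration, for 48 h at 37 °C. Viability was read by MTT at 595 nm. CC₅₀ is the concentration reducing MTT signal by 50% versus untreated controls. Mean of three determinations.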
# Junin virus [4] = assay: Antiviral activity against Junin virus IV4454 infected in african green monkey Vero cells assessed as reduction in virus yield treated for 1.5 hrs before viral infection measured by plaque assay relative to control; type: functional, organism-based; conditions: Mammarenavirus juninense
# Junin virus [5] = assay: Antiviral activity against Junin virus IV4454 infected in african green monkey Vero cells assessed as reduction in virus yield at 50 to 200 uM treated for 1.5 hrs before viral infection measured by plaque assay relative to control; type: functional, Mammarenavirus juninense
# Vero = assay: as §1; type: cell-based, Chlorocebus sabaeus; conditions: Chlorocebus sabaeus, Vero, 48 h; summary of the method: as §2
Structure (SMILES),EC50 (Junin virus [1]) [µM],selectivity ratio [2],CC50 at 48 h [3] [µM],inhibition (Junin virus [4]),fold change (FC) (Junin virus [5]),IC50 (Vero) [µM]
CO[C@@H]1[C@H]2OC(C)(C)O[C@H]2O[C@@H]1C(=O)c1cnc2sc(C(=O)c3ccc(Cl)cc3)cn12,0.8,464,371,–,–,–
CC(=O)O[C@@H]1[C@H]2OC(C)(C)O[C@H]2O[C@@H]1C(=O)c1cnc2sc(C(=O)c3ccc(Cl)cc3)cn12,7.5,9.3,70,–,–,–
CC(=O)O[C@@H]1[C@H]2OC(C)(C)O[C@H]2O[C@@H]1C(=O)c1cnc2sc(C(=O)c3ccccc3)cn12,7.9,> 50.6,> 400,–,–,–
CC(=O)O[C@@H]1[C@H]2OC(C)(C)O[C@H]2O[C@@H]1C(=O)c1cnc2sc(C(=O)c3ccc(Br)cc3)cn12,5.6,24.8,139,–,–,–
CO[C@@H]1[C@H]2OC(C)(C)O[C@H]2O[C@@H]1C(=O)c1cn2cc(C(=O)c3ccc(Br)cc3)nc2s1,4.3,81.6,351,–,–,–
"COC1[C@@H](C(=O)c2cnc3sc(C(=O)c4ccc(Br)cc4)cn23)O[C@@H]2OC(C)(C)O[C@H]12 (single isomer, unassigned)",1.1,268,295,Dose-dependent effect,15,–
CO[C@@H]1[C@H]2OC(C)(C)O[C@H]2O[C@@H]1C(=O)c1cn2cc(C(=O)c3ccc(Cl)cc3)nc2s1,11.9,> 33.6,> 400,–,–,–
CO[C@@H]1[C@H]2OC(C)(C)O[C@H]2O[C@@H]1C(=O)c1cn2cc(C(=O)c3ccc(F)cc3)nc2s1,2.9,> 138,> 400,–,–,–
CC(=O)O[C@@H]1[C@H]2OC(C)(C)O[C@H]2O[C@@H]1C(=O)c1cnc2sc(C(=O)c3ccc(F)cc3)cn12,4.9,> 81.6,> 400,–,–,–
NC(=O)c1ncn([C@@H]2O[C@H](CO)[C@@H](O)[C@H]2O)n1 [RIBAVIRIN],18.5,> 21.6,–,–,–,> 400
"COC1[C@@H](C(=O)c2cnc3sc(C(=O)c4ccccc4)cn23)O[C@@H]2OC(C)(C)O[C@H]12 (single isomer, unassigned)",18.5,> 21.6,> 400,–,–,–
CO[C@@H]1[C@H]2OC(C)(C)O[C@H]2O[C@@H]1C(=O)c1cnc2sc(C(=O)c3ccc(F)cc3)cn12,78.3,> 5.1,> 400,–,–,–
CO[C@@H]1[C@H]2OC(C)(C)O[C@H]2O[C@@H]1C(=O)c1cn2cc(C(=O)c3ccccc3)nc2s1,12.3,> 32.5,> 400,–,–,–
